Columns and labels:
RM-1 cells [1] = test: MTT cytotoxicity assay against RM-1 cells; type: cell-based, mouse; details: for effect of GSP on the sensitivity of cells to the drug: GSP at an ineffective concentration of 0.5 μmol/L
Method in brief: (§1)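 Cells were seeded at 2 × 10³ per well and grown for 12 h at 37 ℃, 5% CO₂. RM-1, 4T1 and L02 were kept in RPMI 1640 with 10% FBS; 3T3 in DMEM/F-12 with 10% FBS. […] MTT (5 mg/mL stock) was added for 4 h, formazan was dissolved in DMSO, and absorbance was read at 492 nm.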

4T1 cells = test: MTT cytotoxicity assay against 4T1 cells; type: cell-based, mouse; details: 48 h
Method in brief: as §1

3T3 cells = test: MTT cytotoxicity assay against 3T3 cells; type: cell-based, mouse
Method in brief: as §1

L02 cells = test: MTT cytotoxicity assay against L02 cells; type: cell-based, human
Method in brief: as §1

RM-1 cells [2] = test: Live/dead cell co-staining; type: cell-based, mouse; details: 100 nmol/L CTX equivalent and/or 300 nmol/L GSP equivalent, 24 h
Method in brief: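 RM-1 cells were seeded on coverslips at 5 × 10⁴ cells/well and grown for 12 h. […] Cells were stained with Calcein-AM (live) and PI (dead) for 30 min and imaged by confocal microscopy. Untreated cells were the control.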

Bcl-2 = test: Western blotting of Bcl-2 in RM-1 cells; type: cell-based, mouse; details: 10 nmol/L CTX equivalent and/or 30 nmol/L GSP equivalent, 40 h
RM-1 cells [3] = test: Mitochondrial membrane potential assay; type: cell-based, mouse; details: green = low potential
Method in brief: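 Cells were stained with JC-1 working solution at 37 ℃ for 20 min, washed twice in cold JC-1 buffer and imaged by confocal microscopy (red aggregates, green monomers). Depolarization was quantified in ImageJ. For flow cytometry, cells seeded at 5 × 10⁴/well were trypsinised before staining. Untreated cells were the control.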

RM-1 prostate tumor [4] = test: In vivo antitumor efficacy, RM-1 prostate tumor-bearing C57BL/6 mice; set-up: species or system mouse; details: 4 mg/kg CTX equivalent and/or 7.5 mg/kg GSP equivalent, i.v., every three days, three injections
RM-1 prostate tumor [5] = test: GSP-rendered ultra-low-dose chemotherapeutic window in vivo; set-up: species or system mouse; details: five injections
Method in brief: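 Male C57BL/6 mice were given 5 × 10⁶ RM-1 cells in 100 μL PBS subcutaneously in the right rear flank. […] Dosing was i.v. every other day, five injections. Tumor volume and body weight were recorded daily. Blood was taken one day after the last dose; organs were taken for H&E.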

testosterone = test: Serum testosterone; type: in vivo, mouse; details: 4 mg/kg CTX equivalent and/or 7.5 mg/kg GSP equivalent, three injections
[6] = 14.9 mg/kg GSP equivalent, i.v.

Cc1cc2c(C(C)C)c(O)c(O)c(C=O)c2c(O)c1-c1c(C)cc2c(C(C)C)c(O)c(O)c(C=O)c2c1O [GSP, Gossypol]
cytotoxicity (in words) (RM-1 cells [1]; MTT, 48 h): almost no cytotoxicity
cytotoxicity (in words) (4T1 cells): almost no cytotoxicity
cytotoxicity (in words) (3T3 cells; MTT, 48 h): almost no cytotoxicity
cytotoxicity (in words) (L02 cells; MTT, 48 h): almost no cytotoxicity
cell death in live/dead staining (RM-1 cells [2]): only a small portion of cells
expression of Bcl-2 protein (Bcl-2): significantly down-regulated the expression of Bcl-2
mitochondrial membrane potential change (JC-1 fluorescence, in words) (RM-1 cells [3]): negligible impact
antitumor activity (tumor growth) (RM-1 prostate tumor [4]): moderate antitumor activity
antitumor effects (RM-1 prostate tumor [5]; [6]): moderate antitumor effects
body weight of tumor-bearing mice (RM-1 prostate tumor [5]; [6]): decreased significantly
liver tissue sections (H&E) (RM-1 prostate tumor [5]; [6]): some degree of liver injury

COc1cccc2c1C(=O)c1c(O)c3c(c(O)c1C2=O)C[C@@](O)(C(=O)CO)C[C@@H]3O[C@H]1C[C@H](N)[C@H](O)[C@H](C)O1 [DOX, doxorubicin]
effect of GSP on the sensitivity of cells to the drug (RM-1 cells [1]): dramatically augmented

Nc1ccn([C@@H]2O[C@H](CO)[C@@H](O)C2(F)F)c(=O)n1 [GEM, gemcitabine]
effect of GSP on the sensitivity of cells to the drug (RM-1 cells [1]): dramatically augmented

CO[C@H]1C(=O)[C@]2(C)[C@@H](OC)C[C@H]3OC[C@@]3(OC(C)=O)[C@H]2[C@H](OC(=O)c2ccccc2)[C@]2(O)C[C@H](OC(=O)[C@H](O)[C@@H](NC(=O)OC(C)(C)C)c3ccccc3)C(C)=C1C2(C)C [CTX, Cabazitaxel]
reduction in IC50 values in the presence of GSP (RM-1 cells [1]; 0.5 μmol/L GSP): ≥ 100 fold
effect of GSP on the sensitivity of cells to the drug (RM-1 cells [1]): dramatically augmented
effect of GSP on the cytotoxicity of the drug (3T3 cells; 500 nmol/L GSP): little effect
effect of GSP on the cytotoxicity of the drug (L02 cells; 500 nmol/L GSP): little effect
cell death in live/dead staining (RM-1 cells [2]): only a small portion of cells
mitochondrial membrane potential change (JC-1 fluorescence, in words) (RM-1 cells [3]): green fluorescence signals were significantly enhanced
antitumor activity (tumor growth) (RM-1 prostate tumor [4]): moderate antitumor activity
serum testosterone (testosterone): no change in serum testosterone
body weight (RM-1 prostate tumor [5]; CTX dose gradient 1–8 mg/kg): dramatic weight loss
hepatorenal function indicators and whole blood indexes (RM-1 prostate tumor [5]; CTX dose gradient 1–8 mg/kg): abnormalities in hepatorenal function indicators and pancytopenia
toxicity (weight loss, death) (RM-1 prostate tumor [5]; high doses 4, 6 and 8 mg/kg CTX equivalent, i.v.): serious toxic side effects
anti-tumor effects (RM-1 prostate tumor [5]; low doses 1 and 2 mg/kg CTX equivalent, i.v.): negligible anti-tumor effects

N.N.[Cl][Pt][Cl] [DDP, cisplatin]
effect of GSP on the sensitivity of cells to the drug (RM-1 cells [1]): dramatically augmented

CC(=O)O[C@@]12CO[C@@H]1C[C@H](O)[C@@]1(C)C(=O)[C@H](O)C3=C(C)[C@@H](OC(=O)[C@H](O)[C@@H](NC(=O)OC(C)(C)C)c4ccccc4)C[C@@](O)([C@@H](OC(=O)c4ccccc4)[C@H]21)C3(C)C [DTX, docetaxel]
effect of GSP on the sensitivity of cells to the drug (RM-1 cells [1]): dramatically augmented

O=C1[O][Pt]2([NH][C@@H]3CCCC[C@H]3[NH]2)[O]C1=O [OXP, oxaliplatin]
effect of GSP on the sensitivity of cells to the drug (RM-1 cells [1]): dramatically augmented
